The term pKi denotes −log10 of the Ki, conventionally taken in molar units.

Molecules are shown by their SMILES. pKi: −log10 of the molar value. Calls of active or inactive are those of the source. The rule behind the calls is not given here.

For series [1], the target named is T1, Protein kinase C alpha type (Homo sapiens, UniProt P17252). In words: Activation of GFP-tagged PKCalpha expressed in CHO cells assessed as isozyme translocation from cytosol to plasma membrane at 10 uM by confocal microscopy. It is filed as cell-based. Put shortly:
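GFP-PKCα transiently transfected (Lipofectamine) into CHO cells grown in F12-K with 10% FBS; cells given 10 μM compound and redistribution followed over time by confocal microscopy (488 nm argon excitation), images every 30 s; kinetics of plasma-membrane translocation scored from four independent experiments.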

The target in series [2] is T2, Protein kinase C gamma type (Homo sapiens, UniProt P05129). In words: Displacement of [3H]PDBu form human PKCgamma in presence of plasma membrane lipid mimetic mixture. Summed up:
(§1)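 [3H]PDBu competition on individual recombinant human PKC isozymes in 100 μg/mL total lipid mimicking the plasma-membrane inner leaflet (PC/PE/PS/PI/cholesterol 12:35:22:9:21); ID50 fitted to a sigmoidal competition curve, Ki = ID50/(1 + L/Kd); three independent determinations, mean ± SEM.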

The target of series [3] is T3, Protein kinase C beta type (Homo sapiens, UniProt P05771). In words: Displacement of [3H]PDBu form human PKCbeta in presence of plasma membrane lipid mimetic mixture. Summed up: as §1
T3 sequence (P05771 whole entry): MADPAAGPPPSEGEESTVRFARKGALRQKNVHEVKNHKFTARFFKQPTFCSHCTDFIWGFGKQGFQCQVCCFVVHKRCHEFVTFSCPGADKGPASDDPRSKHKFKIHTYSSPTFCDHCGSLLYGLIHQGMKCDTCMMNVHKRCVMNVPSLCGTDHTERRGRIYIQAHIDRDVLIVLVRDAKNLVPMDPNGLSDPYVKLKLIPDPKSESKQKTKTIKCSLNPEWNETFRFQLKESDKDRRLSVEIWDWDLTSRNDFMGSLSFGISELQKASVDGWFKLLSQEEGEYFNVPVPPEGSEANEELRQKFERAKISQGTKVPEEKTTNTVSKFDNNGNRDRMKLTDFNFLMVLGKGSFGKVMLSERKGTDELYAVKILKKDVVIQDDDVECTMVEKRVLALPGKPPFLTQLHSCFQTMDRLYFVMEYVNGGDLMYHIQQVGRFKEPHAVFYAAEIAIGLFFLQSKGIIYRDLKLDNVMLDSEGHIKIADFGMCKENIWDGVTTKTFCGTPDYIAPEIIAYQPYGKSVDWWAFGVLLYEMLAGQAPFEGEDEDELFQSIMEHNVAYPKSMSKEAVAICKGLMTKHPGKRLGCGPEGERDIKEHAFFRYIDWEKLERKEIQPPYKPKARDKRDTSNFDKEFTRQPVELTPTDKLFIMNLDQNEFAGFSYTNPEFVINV
A short description of series [4]: Membrane binding affinity to synthetic dimyristoylphosphatidylcholine/polydiacetylene vesicles assessed as increase in fluorescence chromatic response by fluorescence spectroscopy. It is filed as physicochemical. Summed up: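 DMPC/10,12-tricosadiynoic acid vesicles polymerized at 254 nm for 30 s, used at 0.5 mM total lipid in 50 mM Tris, pH 8; compounds in DMSO mixed with vesicles before buffer addition; fluorescence read at 485/555 nm excitation/emission, expressed as % of fully transformed red vesicles over a dose range.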

In series [5] the target is T2, Protein kinase C gamma type. In words: Displacement of [3H]PDBu form human PKCgamma in presence of phosphatidylserine. Summed up:
(§2)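 Recombinant human PKC isozyme, single isozyme per assay, with 100 μg/mL phosphatidylserine; competition of unlabeled ligand against [20-3H]PDBu binding; ID50 from least-squares sigmoidal fit, converted to Ki = ID50/(1 + L/Kd), L being free [3H]PDBu at ID50; mean ± SEM of three independent experiments.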
In general terms: Displacement assays read how much labelled ligand stays bound in the presence of the test substance.

The next series concerns LNCaP. Put plainly: Induction of apoptosis in human LNCAP cells after 48 hrs by flow cytometry relative to PMA. It is filed as functional, cell-based. Put shortly:
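LNCaP cells in RPMI-1640/10% FBS, plated at ~60% confluency, treated with a concentration series for 48 h alongside 1 μM PMA; stained with YO-PRO-1 (1 μM final, 20 min, 4 °C, dark) then 7-AAD (5 μg/mL final, 10 min) and analyzed by flow cytometry; YO-PRO-1-positive cells taken as apoptotic, % of total; three experiments.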

Series [6] deals with T1, Protein kinase C alpha type. In words: Displacement of [3H]PDBu form human PKCalpha in presence of phosphatidylserine. Summed up: as §2
Series [7] has as its target T4, Protein kinase C delta type (Homo sapiens, UniProt Q05655). Put plainly: Activation of GFP-tagged PKCdelta expressed in CHO cells assessed as isozyme translocation from cytosol to internal membrane at 10 uM by confocal microscopy. It is filed as cell-based. Summed up:
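CHO cells in F12-K/10% FBS transiently transfected with GFP-PKCδ, exposed to 10 μM compound; confocal imaging at 488 nm every 30 s after addition; relative localization to plasma, nuclear and internal membranes scored semi-quantitatively (+ marks) over three independent experiments.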
Target sequence in this assay (Q05655 whole entry, looked up): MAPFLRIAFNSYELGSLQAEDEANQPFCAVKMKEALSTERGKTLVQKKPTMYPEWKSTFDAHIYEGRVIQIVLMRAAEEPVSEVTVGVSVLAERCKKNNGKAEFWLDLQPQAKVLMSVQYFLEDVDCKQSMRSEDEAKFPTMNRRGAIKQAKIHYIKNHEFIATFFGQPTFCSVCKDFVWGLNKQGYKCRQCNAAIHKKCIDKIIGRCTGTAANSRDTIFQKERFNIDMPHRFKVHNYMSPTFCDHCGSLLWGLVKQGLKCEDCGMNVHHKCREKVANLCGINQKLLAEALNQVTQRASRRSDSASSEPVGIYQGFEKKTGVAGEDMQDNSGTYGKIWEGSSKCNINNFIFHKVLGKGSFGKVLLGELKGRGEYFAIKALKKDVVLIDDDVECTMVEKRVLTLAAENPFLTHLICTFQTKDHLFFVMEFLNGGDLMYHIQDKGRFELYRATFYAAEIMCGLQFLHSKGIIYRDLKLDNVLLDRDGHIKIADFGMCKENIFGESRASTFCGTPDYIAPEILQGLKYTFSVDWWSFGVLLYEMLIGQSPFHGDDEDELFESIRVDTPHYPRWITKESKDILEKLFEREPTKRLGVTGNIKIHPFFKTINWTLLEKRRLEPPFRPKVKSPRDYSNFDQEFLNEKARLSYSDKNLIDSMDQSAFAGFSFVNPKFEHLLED

Series [8] deals with T1, Protein kinase C alpha type. In words: Displacement of [3H]PDBu form human PKCalpha in presence of plasma membrane lipid mimetic mixture. Summed up: as §1
Series [9] has as its target T4, Protein kinase C delta type. In words: Displacement of [3H]PDBu form human PKCdelta in presence of phosphatidylserine. Summed up: as §2
Target sequence in this assay (Q05655 whole entry): as the sequence (Q05655 whole entry, looked up) above
The target of series [10] is T3, Protein kinase C beta type. Put plainly: Displacement of [3H]PDBu form human PKCbeta in presence of phosphatidylserine. Summed up: as §2
In series [11] the target is T5, Protein kinase C epsilon type (Homo sapiens, UniProt Q02156).
T5 sequence (Q02156 whole entry): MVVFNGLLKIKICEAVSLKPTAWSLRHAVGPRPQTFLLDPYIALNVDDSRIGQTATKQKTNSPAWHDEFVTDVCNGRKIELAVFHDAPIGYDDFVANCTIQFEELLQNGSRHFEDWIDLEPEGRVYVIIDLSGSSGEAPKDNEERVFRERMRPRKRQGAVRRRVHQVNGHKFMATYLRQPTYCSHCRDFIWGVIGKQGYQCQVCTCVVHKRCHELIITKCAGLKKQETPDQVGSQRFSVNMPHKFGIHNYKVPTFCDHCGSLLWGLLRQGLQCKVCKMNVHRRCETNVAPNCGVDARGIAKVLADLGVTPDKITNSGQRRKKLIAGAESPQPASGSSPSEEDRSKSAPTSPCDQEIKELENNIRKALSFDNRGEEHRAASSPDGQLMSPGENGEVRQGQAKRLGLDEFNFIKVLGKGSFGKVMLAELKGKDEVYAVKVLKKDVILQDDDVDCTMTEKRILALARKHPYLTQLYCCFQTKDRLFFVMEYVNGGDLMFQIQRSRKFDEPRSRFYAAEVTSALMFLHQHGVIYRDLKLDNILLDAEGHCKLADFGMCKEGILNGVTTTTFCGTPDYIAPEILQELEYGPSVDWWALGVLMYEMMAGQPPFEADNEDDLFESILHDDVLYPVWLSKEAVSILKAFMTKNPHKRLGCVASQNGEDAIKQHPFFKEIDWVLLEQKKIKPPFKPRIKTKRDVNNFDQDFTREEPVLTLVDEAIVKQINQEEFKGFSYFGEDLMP
In words: Displacement of [3H]PDBu form human PKCepsilon in presence of plasma membrane lipid mimetic mixture. Summed up: as §1

In series [12] the target is T4, Protein kinase C delta type. Put plainly: Displacement of [3H]PDBu form human PKCdelta in presence of plasma membrane lipid mimetic mixture. Summed up:
as §1
Target sequence in this assay (Q05655 whole entry): as the sequence (Q05655 whole entry, looked up) above

Series [13] concerns the target T5, Protein kinase C epsilon type. Put plainly: Displacement of [3H]PDBu form human PKCepsilon in presence of phosphatidylserine. Put shortly:
as §2

For `CC(C)=C1CC(CO)(COC(=O)COc2ccc(C#Cc3ccc(C)cc3)cc2)OC1=O` (stereo unspecified), the outcome (in [1]; in the series with LNCaP; in series [7]) was Active. Also, the pKi in series [2] is 6.86; in series [3], 7.00; in [5], 7.29; in [6] it was 7.42; in [8] it was 6.78; in series [9], 7.33. Besides, the pKi in series [10] was 7.12; in series [11] it was 6.83; in series [12], 7.32; in series [13], 6.57. In addition, the result in [4] was Active.
Take `CC(C)=C1CC(CO)(COC(=O)c2ccc(C#Cc3ccc(C)cc3)cc2)OC1=O` (stereo unspecified): in [1], the outcome was Active. Further, the negative logarithm of the Ki (pKi) in series [2] is 7.80; in series [3], 7.90; in [5], 8.21; in series [6], 8.22; in series [8], 7.80; in series [9], 8.27. The pKi in series [10] was 8.39; in series [11], 8.08; in [12] it was 8.56; in series [13], 8.00. Further, in series [4], the result was Active.
For the molecule `CC(C)=C1CC(CO)(COC(=O)CCCOc2ccc(C#Cc3ccc(C)cc3)cc2)OC1=O` (stereo unspecified), the result in series [1] was Active. Moreover, the negative-log Ki (pKi) was 7.50 in series [2]; 7.36 in [3]; 7.91 in series [5]; 7.71 in [6]; 7.12 in series [8]; 7.92 in series [9]. Also, the negative logarithm of the Ki (pKi) in [10] was 7.82; in series [11] it was 7.50; in series [12], 7.94; in series [13], 7.42. In series [4], the result was Active.
As to `CC(C)=C1CC(CO)(COC(=O)CCOc2ccc(C#Cc3ccc(C)cc3)cc2)OC1=O` (stereo unspecified), the outcome in series [1] and in series [7] was Active. The pKi in [2] was 7.11; in [3], 7.18; in series [5] it was 7.46; in [6], 7.68; in series [8], 6.84; in series [9], 7.45. Besides, the negative-log Ki (pKi) is 7.24 in [10], 7.10 in series [11], 7.50 in series [12] and 6.82 in series [13]. Also, the outcome in [4] was Active.

For the origin of these results see ChEMBL document CHEMBL1138492, “Conformationally constrained analogues of diacylglycerol (DAG). 31. Modulation of the biological properties of diacylgycerol lactones (DAG-lactones) containing rigid-rod acyl groups separated from the core lactone by spacer units of different lengths” (J Med Chem, 2009).
